Measurements: ChEMBL document CHEMBL2040727, “Substituted thiazoles VI. Synthesis and antitumor activity of new 2-acetamido- and 2 or 3-propanamido-thiazole analogs” (2012)

Columns and labels:
Assay type in all cases: functional
HCT-116 = test: Growth inhibition of human HCT116 cells at 10 uM after 48 hrs by coulter counter analysis; conditions: HCT-116, 48 h, read-out: GI
How it was run: (§1)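 Single-dose NCI 60-line panel screen of test compounds. Cells grown in RPMI 1640 with 10% FBS. Compounds dissolved in DMSO, then diluted in phosphate buffer saline (final DMSO below 1%). Wells run in duplicate at 6 × 10⁴ cells/ml. Controls held PBS and DMSO at matching dilutions. Incubation 48 h at 37 °C under humidified 5% CO2. Cells diluted tenfold in saline and counted by Coulter counter. Percent growth inhibition taken from mean-graph of treated-cell growth.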

COLO 205 = test: Growth inhibition of human COLO205 cells at 10 uM after 48 hrs by coulter counter analysis; conditions: COLO 205, 48 h, read-out: GI; how it was run: as §1
RXF 393 = test: Growth inhibition of human RXF393 cells at 10 uM after 48 hrs by coulter counter analysis; conditions: RXF 393, 48 h, read-out: GI; how it was run: as §1
HL-60(TB) = test: Growth inhibition of human HL-60(TB) cells at 10 uM after 48 hrs by coulter counter analysis; conditions: HL-60, 48 h, read-out: GI
How it was run: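 Cells grown in RPMI 1640 with 10% FBS. Compound was dissolved in DMSO and diluted in PBS (under 1% DMSO final), then added in duplicate wells to culture at 6 × 10⁴ cells/ml. PBS/DMSO vehicle controls were included. Incubated at 37 °C, humidified 5% CO₂, for 48 h. Cells were diluted 10-fold in saline and Coulter-counted. Single-dose NCI-60 screen, read as percent growth inhibition.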

UO-31 = test: Growth inhibition of human UO31 cells at 10 uM after 48 hrs by coulter counter analysis; conditions: UO-31, 48 h, read-out: GI
How it was run: (§2)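 Single-dose screen in the NCI 60 cell line panel. Cells grown in RPMI 1640 with 10% FBS. Compounds dissolved in DMSO and diluted in phosphate buffered saline, final DMSO under 1%. Duplicate wells seeded from culture at 6 × 10⁴ cells/ml. Incubated 48 h at 37 °C, humidified, 5% CO2. Cells diluted tenfold in saline and Coulter-counted. Percent growth inhibition computed against PBS/DMSO controls.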

HCT-15 = test: Growth inhibition of human HCT15 cells at 10 uM after 48 hrs by coulter counter analysis; conditions: HCT-15, 48 h, read-out: GI; how it was run: as §1
U-251 = test: Growth inhibition of human U251 cells at 10 uM after 48 hrs by coulter counter analysis; conditions: U-251, 48 h, read-out: GI; how it was run: as §2
MDA-MB-231 = test: Growth inhibition of human MDA-MB-231 cells at 10 uM after 48 hrs by coulter counter analysis; conditions: MDA-MB-231, 48 h, read-out: GI; how it was run: as §1
UACC-257 = test: Growth inhibition of human UACC257 cells at 10 uM after 48 hrs by coulter counter analysis; conditions: UACC-257, 48 h, read-out: GI; how it was run: as §2
SK-OV-3 = test: Growth inhibition of human SKOV3 cells at 10 uM after 48 hrs by coulter counter analysis; conditions: SK-OV-3, 48 h, read-out: GI; how it was run: as §1
SF-539 = test: Growth inhibition of human SF539 cells at 10 uM after 48 hrs by coulter counter analysis; conditions: SF-539, 48 h, read-out: GI; how it was run: as §1
OVCAR-4 = test: Growth inhibition of human OVCAR4 cells at 10 uM after 48 hrs by coulter counter analysis; conditions: OVCAR-4, 48 h, read-out: GI; how it was run: as §1
NCI-H226 = test: Growth inhibition of human NCI-H226 cells at 10 uM after 48 hrs by coulter counter analysis; conditions: NCI-H226, 48 h, read-out: GI; how it was run: as §1
SK-MEL-28 = test: Growth inhibition of human SK-MEL-28 cells at 10 uM after 48 hrs by coulter counter analysis; conditions: SK-MEL-28, 48 h, read-out: GI; how it was run: as §1
KM12 = test: Growth inhibition of human KM12 cells at 10 uM after 48 hrs by coulter counter analysis; conditions: KM12, 48 h, read-out: GI; how it was run: as §1
TK-10 = test: Growth inhibition of human TK10 cells at 10 uM after 48 hrs by coulter counter analysis; conditions: TK-10, 48 h, read-out: GI; how it was run: as §2
CAKI-1 = test: Growth inhibition of human Caki1 cells at 10 uM after 48 hrs by coulter counter analysis; conditions: CAKI-1, 48 h, read-out: GI; how it was run: as §1
RPMI-8226 = test: Growth inhibition of human RPMI8226 cells at 10 uM after 48 hrs by coulter counter analysis; conditions: RPMI-8226, 48 h, read-out: GI; how it was run: as §1
BT-549 = test: Growth inhibition of human BT549 cells at 10 uM after 48 hrs by coulter counter analysis; conditions: BT-549, 48 h, read-out: GI; how it was run: as §1
PC-3 = test: Growth inhibition of human PC3 cells at 10 uM after 48 hrs by coulter counter analysis; conditions: PC-3, 48 h, read-out: GI; how it was run: as §1
SR = test: Growth inhibition of human SR cells at 10 uM after 48 hrs by coulter counter analysis; conditions: read-out: GI; how it was run: as §2
MDA-MB-468 = test: Growth inhibition of human MDA-MB-468 cells at 10 uM after 48 hrs by coulter counter analysis; conditions: MDA-MB-468, 48 h, read-out: GI; how it was run: as §1
NCI-H460 = test: Growth inhibition of human NCI-H460 cells at 10 uM after 48 hrs by coulter counter analysis; conditions: NCI-H460, 48 h, read-out: GI; how it was run: as §1

Compound	inhibition of growth at 10 µM (HCT-116)	inhibition of growth at 10 µM (COLO 205)	inhibition of growth at 10 µM (RXF 393)	inhibition of growth at 10 µM (HL-60(TB))	inhibition of growth at 10 µM (UO-31)	inhibition of growth at 10 µM (HCT-15)	inhibition of growth at 10 µM (U-251)	inhibition of growth at 10 µM (MDA-MB-231)	inhibition of growth at 10 µM (UACC-257)	inhibition of growth at 10 µM (SK-OV-3)	inhibition of growth at 10 µM (SF-539)	inhibition of growth at 10 µM (OVCAR-4)	inhibition of growth at 10 µM (NCI-H226)	inhibition of growth at 10 µM (SK-MEL-28)	inhibition of growth at 10 µM (KM12)	inhibition of growth at 10 µM (TK-10)	inhibition of growth at 10 µM (CAKI-1)	inhibition of growth at 10 µM (RPMI-8226)	inhibition of growth at 10 µM (BT-549)	inhibition of growth at 10 µM (PC-3)	further results
CC(C(=O)Nc1nccs1)N1CCN(c2ccccc2)CC1 (configuration not stated)	< 10%	< 10%	< 10%	< 10%	< 10%	< 10%	< 10%	< 10%	< 10%	< 10%	< 10%	< 10%	< 10%	< 10%	< 10%	< 10%	< 10%	< 10%	< 10%	< 10%	inhibition of growth at 10 µM (SR): < 10%; inhibition of growth at 10 µM (MDA-MB-468): < 10%; inhibition of growth at 10 µM (NCI-H460): < 10%
Cc1csc(NC(=O)C(C)N2CCN(c3ccccc3)CC2)n1 (configuration not stated)	< 10%	< 10%	< 10%	< 10%	17.9%	< 10%	< 10%	< 10%	< 10%	< 10%	< 10%	< 10%	11.7%	< 10%	< 10%	< 10%	< 10%	< 10%	< 10%	< 10%	inhibition of growth at 10 µM (SR): < 10%; inhibition of growth at 10 µM (MDA-MB-468): < 10%; inhibition of growth at 10 µM (NCI-H460): < 10%
CCOC(=O)c1sc(NC(=O)C(C)N(CC)CC)nc1C (configuration not stated)	< 10%	< 10%	< 10%	< 10%	< 10%	< 10%	< 10%	< 10%	< 10%	< 10%	< 10%	< 10%	< 10%	< 10%	< 10%	< 10%	12%	< 10%	< 10%	< 10%	inhibition of growth at 10 µM (SR): < 10%; inhibition of growth at 10 µM (MDA-MB-468): < 10%; inhibition of growth at 10 µM (NCI-H460): < 10%
CCOC(=O)c1sc(NC(=O)C(C)N2CCCCC2)nc1C (configuration not stated)	< 10%	< 10%	< 10%	< 10%	13.4%	< 10%	< 10%	< 10%	< 10%	< 10%	< 10%	< 10%	< 10%	< 10%	< 10%	< 10%	12.2%	< 10%	< 10%	< 10%	inhibition of growth at 10 µM (SR): < 10%; inhibition of growth at 10 µM (MDA-MB-468): < 10%; inhibition of growth at 10 µM (NCI-H460): < 10%
